Test results: paper PMC10155261 (European journal of medicinal chemistry, 2022)
Where two headings read alike, the source gives them in different places. Blank lines part the entries; values can stand above or below the compound they belong to.

Assays:
LPA5 [1] = conditions: cAMP assay ref 31; cited from earlier work
[2] = test system: CFA-induced nociceptive hypersensitivity in rats; assay: CFA-induced inflammatory pain model, von Frey mechanical nociception; type: in vivo, Sprague-Dawley rats; conditions: i.p.; for duration of effect in CFA model: 65 and 66 at 17.8 mg/kg, 2 at 32 mg/kg
[3] = test system: CCI-induced mechanical allodynia in rats; assay: Chronic constriction injury; type: in vivo, Sprague-Dawley rats; conditions: i.p., 32 mg/kg
hLPA5 [4] = target: T1, hLPA5 (Homo sapiens, UniProt Q9H1C0); assay: LPA5 calcium mobilization assay; type: cell-based; conditions: for fold less potent than 2: in both calcium mobilization and cAMP assays; for IC50, nM: RH7777-hLPA5 cells, against EC80 (30 nM) of hexadecyl LPA 16:0, mean ± SEM
T1 sequence (Q9H1C0 whole entry): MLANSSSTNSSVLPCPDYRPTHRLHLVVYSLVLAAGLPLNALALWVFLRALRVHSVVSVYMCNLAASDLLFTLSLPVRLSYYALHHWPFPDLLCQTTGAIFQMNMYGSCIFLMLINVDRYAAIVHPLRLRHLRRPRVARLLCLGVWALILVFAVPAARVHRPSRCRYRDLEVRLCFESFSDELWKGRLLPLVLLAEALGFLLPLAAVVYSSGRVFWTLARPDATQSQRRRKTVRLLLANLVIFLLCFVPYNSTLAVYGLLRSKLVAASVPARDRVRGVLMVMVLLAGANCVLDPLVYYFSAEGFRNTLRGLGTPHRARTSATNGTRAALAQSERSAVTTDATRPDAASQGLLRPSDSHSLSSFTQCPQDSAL
Summary of the method: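 RH7777-hLPA5 cells were plated on poly-D-lysine at 20,000 cells/well in 0.2% FBS medium for 18–20 h at 37 °C. They were loaded 45 min with Calcium 5 dye in HBSS, 20 mM HEPES and 2.5 mM probenecid, pH 7.4. Eight test-compound concentrations were pre-incubated for 15 min at 37 °C, then hexadecyl LPA 16:0 EC80 (30 nM) was added at 10 s. Fluorescence (485/525 nm) was read every 1 s for 90 s. IC50 came from a three-parameter logistic fit of RFU. Duplicate determinations; two or at least three independent experiments.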

LPA5 [5] = conditions: SAR study of Kawamoto et al. ref 32; cited from earlier work
hLPA5 [6] = target: T1, hLPA5; assay: LPA5 TR-FRET Lance Ultra cAMP assay; type: cell-based; conditions: for fold less potent than 2: cAMP assay
LPA1–LPA4 receptors = assay: LPA1–LPA3 calcium mobilization; type: cell-based; conditions: 10 μM in Ca2+ for LPA1–LPA3 and cAMP for LPA4
Summary of the method: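 Selectivity was tested with test compound at 10 μM. LPA1–LPA3 calcium mobilization was run externally in CHO cells over-expressing each receptor, under the provider's protocols. LPA4 was a TR-FRET cAMP assay in LPA4-overexpressing CHO cells, following the LPA5 cAMP method but against 250 nM hexadecyl LPA 16:0 (EC80).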

[7] = test system: >50 GPCRs (NIMH Psychoactive Drug Screening Program panel); assay: NIMH PDSP radioligand binding panel; conditions: < 50% inhibition at 10 μM or pKi ≤ 6
MDCK-mdr1 cells = assay: Bidirectional MDCK-MDR1 permeability; type: in vitro ADME; conditions: MDCK-MDR1 Transwell, 10 μM
Summary of the method: (§1)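 MDCK-mdr1 cells (passage 5) were grown on polycarbonate Transwell supports for 3 days and rinsed with warm HBSS. They were pre-incubated 30 min at 37 °C in HBSS with 10 mM HEPES and 0.25% BSA, pH 7.4, then TEER was measured. Test compound at 10 μM went to the apical donor (A-to-B) or basolateral donor (B-to-A) side, at 37 °C with light agitation. Receiver was sampled at 30, 60 and 90 min and analysed by LC-MS/MS. Papp came from dQ/dt, area 1.12 cm2 and initial donor concentration. Atenolol and propranolol were references.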

P-glycoprotein (MDR1) = assay: Bidirectional MDCK-MDR1 permeability; type: in vitro ADME; conditions: dog, MDCK-MDR1, pH 7.4
Summary of the method: as §1

[8] = Bidirectional MDCK-MDR1 permeability; type: in vitro ADME; conditions: dog, MDCK-MDR1, pH 7.4, Papp (B-to-A), MDCK-MDR1 Transwell, 10 μM
Summary of the method: as §1

[9] = Metabolic stability in rat liver microsomes; type: in vitro ADME; conditions: pH 7.4
Summary of the method: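 Rat liver microsomes (0.5 mg/mL protein) were used in 100 mM potassium phosphate, pH 7.4, at 37 °C, with NADPH at 1 mM final. Samples were taken at 0, 5, 15, 30 and 45 min and quenched 1:1 in cold acetonitrile containing labetalol and glyburide. Parent was measured by LC-MS/MS, and half-life and in vitro clearance were calculated. Two independent experiments in duplicate.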

LPA5 [10] = conditions: read-out: IC50, binding to [^3H]LPA; literature value ref 8; cited from earlier work

Compound: COc1cc2c(C(=O)N3CCCCC3)cn(-c3noc4ccc(C)cc34)c(=O)c2cc1OC [Compound 2, 6,7-Dimethoxy-2-(5-methylbenzo[d]isoxazol-3-yl)-4-(piperidine-1-carbonyl)isoquinolin-1(2H)-o-ne, reference compound]
- IC50 (LPA5 [1]): 38 nM
- effect on CFA-induced nociceptive hypersensitivity ([2]; 32 mg/kg): did not fully reverse the nociceptive hypersensitivity
- duration of effect in CFA model [2]: ~ 2 h
- antinociceptive effect in CCI model [3]: full antinociceptive effects

Compound: CCN1CCc2ccc(-n3cc(C(=O)N4CCC(F)CC4)c4cc(OC)c(OC)cc4c3=O)cc21 [Compound 3, 2-(1-Ethylindolin-6-yl)-4-(4-fluoropiperidine-1-carbonyl)-6,7-dimethoxyisoquinolin-1(2H)-one, reference compound]
- fold less potent than 2 (hLPA5 [4]): 2–3 fold
- IC50 (LPA5 [5]): 120 nM

Compound: COc1cc2c(C(=O)N(C)C)cn(-c3cccc(N(C)C)c3)c(=O)c2cc1OC [Compound 10, 2-(3-(Dimethylamino)phenyl)-6,7-dimethoxy-N,N-dimethyl-1-oxo-1,2-dihydroisoquinoline-4-car-boxamide]
- IC50, nM (hLPA5 [4]): inactive

Compound: C#CC1CCN(C(=O)c2cn(-c3cccc(N(C)C)c3)c(=O)c3cc(OC)c(OC)cc23)CC1 [Compound 26, 2-(3-(Dimethylamino)phenyl)-4-(4-ethynylpiperidine-1-carbonyl)-6,7-dimethoxyisoquinolin-1(2-H)-one]
- fold more potent than the unsubstituted piperidine 15 (hLPA5 [4]; calcium assay): ~ 2 fold
- IC50 (hLPA5 [6]): 890 ± 100 nM
- fold less potent than 2 (hLPA5 [6]): 4 – 10 fold

Compound: CN(C)c1cccc(-n2cc(C(=O)N3CCC(F)CC3)c3ccccc3c2=O)c1 [Compound 34, 2-(3-(Dimethylamino)phenyl)-4-(4-fluoropiperidine-1-carbonyl)isoquinolin-1(2H)-one]
- IC50, nM (hLPA5 [4]): total loss of potency

Compound: COc1cc2c(=O)n(-c3cccc(N(C)C)c3)cc(C(=O)N3CCC(F)CC3)c2cc1OCc1cccc2ccccc12 [Compound 44, 2-(3-(Dimethylamino)phenyl)-4-(4-fluoropiperidine-1-carbonyl)-7-methoxy-6-(naphthalen-1-ylm-ethoxy)isoquinolin-1(2H)-one]
- IC50, nM (hLPA5 [4]): total loss of activity

Compound: COc1cc2c(C(=O)N3CCC(F)CC3)cn(-c3ccc4occ(C)c4c3)c(=O)c2cc1OC [Compound 64, 4-(4-Fluoropiperidine-1-carbonyl)-6,7-dimethoxy-2-(3-methylbenzofuran-5-yl)isoquinolin-1(2H)-one]
- fold less potent than 3 and 66 (hLPA5 [4]; calcium assay): ~ 4 fold

Compound: COc1cc2c(C(=O)N3CCC(F)CC3)cn(-c3ccc4scc(C)c4c3)c(=O)c2cc1OC [Compound 65, 4-(4-Fluoropiperidine-1-carbonyl)-6,7-dimethoxy-2-(3-methylbenzo[b]thiophen-5-yl)isoquinolin-1(2H)-one]
- LPA1–LPA4 inhibition (LPA1–LPA4 receptors): <50%
- fold less potent than 2 (hLPA5 [4]): 1.5–2 fold
- effect on CFA-induced nociceptive hypersensitivity ([2]; 17.8 mg/kg): markedly alleviated nociceptive hypersensitivity
- duration of effect in CFA model [2]: ~ 5 h
- potency difference between cAMP and calcium mobilization assays (hLPA5 [6]): 4.9 fold
- affinity for panel receptors [7]: no significant affinity for most of the receptors
- Papp (B-to-A) (MDCK-mdr1 cells): 30.4 10^−6 cm/s
- efflux ratio at 90 min, 10 μM (P-glycoprotein (MDR1)): < 2.5
- Papp B→A at 90 min, 10 μM [8]: 31.1 ×10⁻⁶ cm/s
- CLint scaled at 0.75 h [9]: 48.4 mL/min/kg

Further lines, with some results ahead:

- IC50, nM (hLPA5 [4]): inactive
Compound: COc1cc2c(C(=O)N(C)Cc3ccncc3)cn(-c3cccc(N(C)C)c3)c(=O)c2cc1OC [Compound 11, 2-(3-(Dimethylamino)phenyl)-6,7-dimethoxy-N-methyl-1-oxo-N-(pyridin-4-ylmethyl)-1,2-dihydr-oisoquinoline-4-carboxamide]

- IC50, nM (hLPA5 [4]): inactive
Compound: COc1cc2c(C(=O)N3CCC3)cn(-c3cccc(N(C)C)c3)c(=O)c2cc1OC [Compound 13, 4-(Azetidine-1-carbonyl)-2-(3-(dimethylamino)phenyl)-6,7-dimethoxyisoquinolin-1(2H)-one]

- IC50, nM (hLPA5 [4]): inactive
Compound: COc1cc2c(C(=O)N3CCCC3)cn(-c3cccc(N(C)C)c3)c(=O)c2cc1OC [Compound 14, 2-(3-(Dimethylamino)phenyl)-6,7-dimethoxy-4-(pyrrolidine-1-carbonyl)isoquinolin-1(2H)-one]

- fold less potent than 2 (hLPA5 [6]): 4 – 10 fold
Compound: COc1cc2c(C(=O)N3CCC(F)CC3)cn(-c3cccc(N(C)C)c3)c(=O)c2cc1OC [Compound 23, 2-(3-(Dimethylamino)phenyl)-4-(4-fluoropiperidine-1-carbonyl)-6,7-dimethoxyisoquinolin-1(2H-)-one]

- IC50 (hLPA5 [6]): 2100 ± 300 nM
- fold less potent than 2 (hLPA5 [6]): 4 – 10 fold
Compound: COc1cc2c(C(=O)N3CCC(C#N)CC3)cn(-c3cccc(N(C)C)c3)c(=O)c2cc1OC [Compound 24, 1-(2-(3-(Dimethylamino)phenyl)-6,7-dimethoxy-1-oxo-1,2-dihydroisoquinoline-4-carbonyl)piper-idine-4-carbonitrile]

- IC50, nM (hLPA5 [4]): total loss of activity
Compound: COc1cc2c(=O)n(-c3cccc(N(C)C)c3)cc(C(=O)N3CCC(F)CC3)c2cc1OCc1ccccn1 [Compound 45, 2-(3-(Dimethylamino)phenyl)-4-(4-fluoropiperidine-1-carbonyl)-7-methoxy-6-(pyridin-2-ylmeth-oxy)isoquinolin-1(2H)-one]

- IC50, nM (hLPA5 [4]): completely inactive
Compound: COc1cc2c(C(=O)N3CCCCC3)cn(-c3cccc(C(N)=O)c3)c(=O)c2cc1OC [Compound 50, 3-(6,7-Dimethoxy-1-oxo-4-(piperidine-1-carbonyl)isoquinolin-2(1H)-yl)benzamide]

- IC50, nM (hLPA5 [4]): completely inactive
Compound: COc1cc2c(C(=O)N3CCCCC3)cn(-c3cccc(C(=O)N(C)C)c3)c(=O)c2cc1OC [Compound 51, 3-(6,7-Dimethoxy-1-oxo-4-(piperidine-1-carbonyl)isoquinolin-2(1H)-yl)-N,N-dimethylbenzamide]

- potency difference between cAMP and calcium mobilization assays (hLPA5 [6]): 3.9 fold
Compound: COc1cc2c(C(=O)N3CCCCC3)cn(-c3ccc4occ(C)c4c3)c(=O)c2cc1OC [Compound 56, 6,7-Dimethoxy-2-(3-methylbenzofuran-5-yl)-4-(piperidine-1-carbonyl)isoquinolin-1(2H)-one]

- potency difference between cAMP and calcium mobilization assays (hLPA5 [6]): 7.2 fold
Compound: COc1cc2c(C(=O)N3CCCCC3)cn(-c3ccc4ccn(C)c4c3)c(=O)c2cc1OC [Compound 58, 6,7-Dimethoxy-2-(1-methyl-1H-indol-6-yl)-4-(piperidine-1-carbonyl)isoquinolin-1(2H)-one]

- potency difference between cAMP and calcium mobilization assays (hLPA5 [6]): about 6 fold
Compound: CCCCCCCCCCCCCCCCOC[C@@H](O)COP(=O)(O)O [hexadecyl LPA 16:0, reference compound]
- IC50 (LPA5 [10]): 7.5 nM
